From ChEMBL document CHEMBL4422663, “Suppression of Tumor Growth and Metastases by Targeted Intervention in Urokinase Activity with Cyclic Peptides” (J Med Chem, 2019)
Calls of active or inactive are those of the source. The calls are words filed in the database; no cut-off is given here. Positions of bridges follow the written chain, without caps; N, C: chain ends. Residues, ends and D or L forms follow the SMILES beside them.

What was measured:
[1] = target: T1, Urokinase-type plasminogen activator (Mus musculus, UniProt P06869); test: Inhibition of uPA in presence of 75% mouse […] measured at 2 hrs
T1 sequence (P06869 21-178 limits assumed): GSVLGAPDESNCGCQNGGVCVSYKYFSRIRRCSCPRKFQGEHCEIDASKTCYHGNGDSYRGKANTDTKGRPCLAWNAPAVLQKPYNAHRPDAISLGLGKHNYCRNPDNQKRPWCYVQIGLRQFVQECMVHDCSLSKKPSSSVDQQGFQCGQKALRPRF
T1 sequence (P06869 180-433 limits assumed): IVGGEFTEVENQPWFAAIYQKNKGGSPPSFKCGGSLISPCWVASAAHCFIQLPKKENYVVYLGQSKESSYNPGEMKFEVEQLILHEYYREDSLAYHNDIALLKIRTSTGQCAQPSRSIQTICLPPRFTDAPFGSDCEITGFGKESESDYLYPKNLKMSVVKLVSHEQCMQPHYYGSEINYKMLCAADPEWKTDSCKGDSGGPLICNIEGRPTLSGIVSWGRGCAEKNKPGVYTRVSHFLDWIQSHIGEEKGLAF
Procedure, shortened: (§1)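 Peptide was preincubated in 75% murine plasma for 0–24 h (sampled at 0, 2, 8 and 24 h). Residual uPA-inhibitory activity was then measured and expressed as IC50.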

CT26 [2] = test: Antimetastatic activity against GFP-fused mouse CT26 cells allografted in Balb/c mouse assessed as reduction in tumor nodule numbers at 1.13 mg/kg, ip administered daily for 15 days by fluorescence-based assay; assay type: functional, organism-based
Procedure, shortened: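 Male Balb/c mice received 10^6 GFP-CT-26 cells iv and daily ip dosing on Days 1–15. On Day 16, pleural-surface tumor nodules per lung were counted after soaking in formaldehyde.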

[3] = target: Urokinase-type plasminogen activator (Mus musculus) (UniProt P06869); test: Inhibition of the intrinsic peri-cellular uPA in mouse CT26 cells assessed as reduction in cell invasion at 33 to 100 uM by Transwell invasion assay relative to control
Urokinase-type plasminogen activator (Mus musculus), sequence (P06869 21-178 limits assumed): as the sequence (P06869 21-178 limits assumed) above
Urokinase-type plasminogen activator (Mus musculus), sequence (P06869 180-433 limits assumed): as the sequence (P06869 180-433 limits assumed) above

[4] = target: T1, Urokinase-type plasminogen activator; test: Inhibition of mouse uPA serine protease domain preincubated for 15 mins followed by chromogenic substrate addition
[5] = Stability in 75% mouse plasma assessed as protease-mediated compound degradation measured 24 hrs post dose; assay type: ADME, cell-free; procedure, shortened: as §1
[6] = target: T1, Urokinase-type plasminogen activator; test: Binding affinity to mouse uPA by SPR assay
[7] = target: Tissue-type plasminogen activator (Homo sapiens, UniProt P00750); test: Inhibition of human tissue-type plasminogen activator preincubated for 15 mins followed by chromogenic substrate addition
Tissue-type plasminogen activator, sequence (P00750 whole entry): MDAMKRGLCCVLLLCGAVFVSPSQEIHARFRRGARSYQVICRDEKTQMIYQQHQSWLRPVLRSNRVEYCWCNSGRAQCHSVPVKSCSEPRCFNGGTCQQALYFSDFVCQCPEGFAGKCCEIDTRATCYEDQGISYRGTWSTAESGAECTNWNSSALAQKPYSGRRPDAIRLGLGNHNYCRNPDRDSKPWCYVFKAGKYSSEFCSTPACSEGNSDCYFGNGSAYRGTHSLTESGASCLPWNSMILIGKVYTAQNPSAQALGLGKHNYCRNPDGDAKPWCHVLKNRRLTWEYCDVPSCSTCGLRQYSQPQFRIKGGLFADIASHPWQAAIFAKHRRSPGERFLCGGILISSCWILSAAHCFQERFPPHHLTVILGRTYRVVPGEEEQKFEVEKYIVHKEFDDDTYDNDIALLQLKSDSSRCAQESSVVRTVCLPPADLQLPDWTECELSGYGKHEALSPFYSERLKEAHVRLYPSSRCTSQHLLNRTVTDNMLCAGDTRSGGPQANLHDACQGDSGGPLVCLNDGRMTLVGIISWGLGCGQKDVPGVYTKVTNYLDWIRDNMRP

CT26 [8] = test: Antimetastatic activity against mouse CT26 cells allografted in Balb/c mouse assessed as prolongation of mouse survival time at 11.3 mg/kg, ip administered daily for 15 days; assay type: functional, organism-based
[9] = target: T1, Urokinase-type plasminogen activator; test: Inhibition of uPA in presence of 75% mouse […] measured at 24 hrs; procedure, shortened: as §1
CT26 [10] = test: Antimetastatic activity against GFP-fused mouse CT26 cells allografted in Balb/c mouse assessed as reduction in hyperplastic weights at 1.13 mg/kg, ip administered daily for 15 days by fluorescence-based assay; assay type: functional, organism-based
Procedure, shortened: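 GFP-CT-26 cells (10^6) iv into male Balb/c, daily ip treatment Days 1–15, lungs resected and weighed at sacrifice on Day 16. Hyperplastic weight is lung weight minus the mean weight of lungs from non-implanted normal mice.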

[11] = Stability in 75% mouse plasma assessed as protease-mediated compound degradation measured within 8 hrs; assay type: ADME, cell-free; procedure, shortened: as §1
[12] = target: Urokinase-type plasminogen activator (Mus musculus) (UniProt P06869); test: Binding affinity to mouse uPA assessed as dissociation rate constant after 600 secs by SPR assay
CT26 [13] = test: Antimetastatic activity against GFP-fused mouse CT26 cells allografted in Balb/c mouse assessed as reduction in hyperplastic weights at 11.3 mg/kg, ip administered daily for 15 days by fluorescence-based assay; assay type: functional; conditions: 360 h
Procedure, shortened: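 Lung metastasis model: male Balb/c mice (~20 g, 6/group) given 10^6 GFP-CT-26 cells i.v. with peptide or saline, then daily i.p. dosing Day 1–15. Lungs resected and weighed immediately at sacrifice on Day 16; hyperplastic weight = lung weight minus weight of lungs from non-implanted normal mice.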

Prothrombin = Prothrombin (Homo sapiens, UniProt P00734); test: Inhibition of human thrombin preincubated for 15 mins followed by chromogenic substrate addition
Plasminogen = Plasminogen (Homo sapiens, UniProt P00747); test: Inhibition of human plasmin preincubated for 15 mins followed by chromogenic substrate addition
Plasminogen, sequence (P00747 97-580 limits assumed): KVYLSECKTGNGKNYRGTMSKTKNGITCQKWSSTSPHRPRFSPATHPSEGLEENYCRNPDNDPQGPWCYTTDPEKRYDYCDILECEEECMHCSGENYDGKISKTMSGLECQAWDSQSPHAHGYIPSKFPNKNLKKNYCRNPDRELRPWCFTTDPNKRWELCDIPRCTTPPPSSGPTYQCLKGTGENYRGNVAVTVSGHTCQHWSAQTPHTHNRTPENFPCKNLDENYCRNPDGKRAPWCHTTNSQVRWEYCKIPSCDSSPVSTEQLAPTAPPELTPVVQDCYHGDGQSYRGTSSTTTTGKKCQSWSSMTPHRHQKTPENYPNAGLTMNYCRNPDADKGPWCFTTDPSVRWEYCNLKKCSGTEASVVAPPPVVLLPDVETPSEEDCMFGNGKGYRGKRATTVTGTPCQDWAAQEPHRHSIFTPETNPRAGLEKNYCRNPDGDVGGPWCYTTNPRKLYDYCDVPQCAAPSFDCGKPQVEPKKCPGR
Plasminogen, sequence (P00747 581-810 limits assumed): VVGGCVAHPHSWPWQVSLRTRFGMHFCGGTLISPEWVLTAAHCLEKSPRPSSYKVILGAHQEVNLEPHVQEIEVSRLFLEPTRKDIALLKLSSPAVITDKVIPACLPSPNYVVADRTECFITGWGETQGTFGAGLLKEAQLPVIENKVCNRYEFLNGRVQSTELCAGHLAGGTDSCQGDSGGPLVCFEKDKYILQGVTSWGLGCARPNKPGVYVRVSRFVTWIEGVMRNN

[14] = target: T1, Urokinase-type plasminogen activator; test: Inhibition of mouse uPA preincubated for 15 mins followed by chromogenic substrate addition
[15] = target: T1, Urokinase-type plasminogen activator; test: Inhibition of uPA in presence of 75% mouse […] measured at 8 hrs; procedure, shortened: as §1
[16] = Toxicity in Balb/c mouse allografted with mouse CT26 cells assessed as effect on body weight at 1.13 to 11.3 mg/kg, ip administered daily for 15 days; assay type: organism-based; conditions: in vivo, 360 h
CT26 [17] = test: Antimetastatic activity against GFP-fused mouse CT26 cells allografted in Balb/c mouse assessed as reduction genomic DNA of metastatic cells at 1.13 mg/kg, ip administered daily for 15 days by qPCR analysis; assay type: functional, organism-based
Procedure, shortened: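 Lung-metastasis model: male Balb/c (~20 g, 6/group) given 10^6 GFP-CT-26 cells iv, then daily ip dosing from Day 1 to 15, killed on Day 16. Total DNA (200 ng) from homogenized lungs went to SYBR Green qPCR (287 bp amplicon, 45 cycles). The standard curve used CT-26 genomic DNA spiked into normal lung DNA at 0.135–100%.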

[18] = target: T1, Urokinase-type plasminogen activator; test: Binding affinity to mouse uPA expressed in HEK2936E cells by ITC assay
CT26 [19] = test: Cytotoxicity against mouse CT26 cells at 100 uM; assay type: cell-based; conditions: ct26, 100 µM
[20] = target: T1, Urokinase-type plasminogen activator; test: Inhibition of uPA in presence of 75% mouse […] measured immediately; procedure, shortened: as §1
CT26 [21] = test: Antimetastatic activity against GFP-fused mouse CT26 cells allografted in Balb/c mouse assessed as reduction genomic DNA of metastatic cells at 11.3 mg/kg, ip administered daily for 15 days by qPCR analysis; assay type: functional; conditions: 360 h
Procedure, shortened: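 Male Balb/c mice (~20 g, 6/group) given 10^6 GFP-CT-26 cells i.v. in 200 µl mixed with peptide or saline, then daily i.p. peptide Day 1–15; sacrificed Day 16. Lung total DNA isolated after homogenization; 200 ng per SYBR Green qPCR, quantified against standard curve of CT-26 DNA spiked into normal lung DNA (0.135%-100%).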

CT26 [22] = test: Antimetastatic activity against GFP-fused mouse CT26 cells allografted in Balb/c mouse assessed as reduction in tumor nodule numbers at 11.3 mg/kg, ip administered daily for 15 days by fluorescence-based assay; assay type: functional; conditions: 360 h
Procedure, shortened: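 Lung metastasis model: male Balb/c mice (~20 g, 6/group) given 10^6 GFP-CT-26 cells i.v. with peptide or saline, daily i.p. dosing Day 1–15, sacrificed Day 16. Surface tumor nodules on pleural surfaces counted per lung after soaking in formaldehyde.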

[23] = target: Urokinase-type plasminogen activator (Mus musculus) (UniProt P06869); test: Inhibition of the intrinsic peri-cellular uPA in mouse CT26 cells assessed as reduction in cell migration at 30 to 100 uM measured every hour by wound healing assay relative to control; assay type: cell-based
[24] = target: Urokinase-type plasminogen activator (Homo sapiens, UniProt P00749); test: Inhibition of human uPA preincubated for 15 mins followed by chromogenic substrate addition
Coagulation factor XI = Coagulation factor XI (Homo sapiens, UniProt P03951); test: Inhibition of human factor 11a preincubated for 15 mins followed by chromogenic substrate addition
Coagulation factor XI, sequence (P03951 19-387 limits assumed): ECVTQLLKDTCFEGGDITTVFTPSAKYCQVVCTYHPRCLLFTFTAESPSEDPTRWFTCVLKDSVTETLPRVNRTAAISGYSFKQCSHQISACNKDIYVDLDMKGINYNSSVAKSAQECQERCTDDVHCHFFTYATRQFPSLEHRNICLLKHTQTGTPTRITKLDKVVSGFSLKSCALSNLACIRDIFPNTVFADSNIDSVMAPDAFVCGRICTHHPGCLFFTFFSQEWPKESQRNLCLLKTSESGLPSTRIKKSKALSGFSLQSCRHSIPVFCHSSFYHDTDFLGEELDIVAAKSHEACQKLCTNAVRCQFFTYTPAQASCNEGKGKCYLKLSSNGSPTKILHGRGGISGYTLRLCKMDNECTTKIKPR
Coagulation factor XI, sequence (P03951 388-625 limits assumed): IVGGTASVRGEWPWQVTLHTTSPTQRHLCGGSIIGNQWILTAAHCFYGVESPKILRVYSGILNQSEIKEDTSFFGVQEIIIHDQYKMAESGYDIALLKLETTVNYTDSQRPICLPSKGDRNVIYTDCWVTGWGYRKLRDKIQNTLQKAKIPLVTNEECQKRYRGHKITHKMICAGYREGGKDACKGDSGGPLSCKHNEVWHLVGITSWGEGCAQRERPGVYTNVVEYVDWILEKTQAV

CC[C@H](C)[C@@H]1NC(=O)[C@H](Cc2ccc(O)cc2)NC(=O)[C@H](CCCNC(=N)N)NC(=O)[C@H](CO)NC(=O)[C@H](Cc2ccc(O)cc2)NC(=O)[C@H](C)NC(=O)[C@@H]2CCCN2C(=O)[C@@H](N)CSSC[C@@H](C(=O)O)NC(=O)CNC1=O (H-CPAYSRYIGC-OH; disulfide 1-10)
IC50 [1]: 11.9 nM | Activity (CT26 [2]): inactive | inhibition [3]: 70 to 80% | Ki [4]: 15.3 nM | Stability [5]: Unstable | Kd [6]: 2.4 nM | Ki [7]: > 25000 nM | Activity (CT26 [8]): inactive | IC50 [9]: 70.7 nM | Activity (CT26 [10]): inactive | Stability [11]: Stable | K [12]: 0.00066 s⁻¹ | inhibition in vivo at 11.3 mg/kg (CT26 [13]): 51.7% | Ki (Prothrombin): > 25000 nM | Ki (Plasminogen): > 25000 nM | Ki [14]: 6.8 nM | IC50 [15]: 11.3 nM | Activity [16]: Non-Toxic | Activity (CT26 [17]): inactive | Kd [18]: 10.6 nM | Activity (CT26 [19]): Non-Toxic | IC50 [20]: 10.1 nM | inhibition in vivo at 11.3 mg/kg (CT26 [21]): 49.8% | inhibition in vivo at 11.3 mg/kg (CT26 [22]): 46.5% | inhibition [23]: 30% | Ki [24]: 340 nM | Ki (Coagulation factor XI): > 25000 nM
